# ChEMBL document CHEMBL4033712, “Synthesis and biological evaluation of new C-12(α/β)-(N-) sulfamoyl-phenylamino-14-deoxy-andrographolide derivatives as potent anti-cancer agents” (Bioorg Med Chem Lett, 2017)
# What was measured:
# Format in all cases: functional
# EKVX = assay: Growth inhibition of human EKVX cells incubated for 48 hrs by sulforhodamine B assay
# Summary of the method: (§1)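 NCI-60 five-dose screen at 0.01, 0.1, 1, 10 and 100 µM, 48 h incubation, sulforhodamine B end point. GI50 (50% decrease in net growth), TGI (total growth inhibition) and LC50 (net 50% loss of initial cells) taken from log concentration versus % growth inhibition curves.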
# SF-539 = assay: Anticancer activity against human SF539 cells assessed as cell growth at 10 uM after 48 hrs by sulforhodamine B assay relative to control; details: SF-539, 48 h, read-out: Activity
# Summary of the method: (§2)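 Single-dose NCI-60 panel screen: compound added at 10 µM and the culture incubated 48 h. The end point was read by protein staining with sulforhodamine B. The value is percent growth of treated cells relative to untreated control cells, reported as a mean graph across the panel.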
# RPMI-8226 = assay: Growth inhibition of human RPMI8226 cells incubated for 48 hrs by sulforhodamine B assay; details: RPMI-8226, 48 h
# Summary of the method: (§3)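 NCI 60 human tumour cell line panel, five-dose study at 0.01, 0.1, 1, 10 and 100 µM, 48 h incubation. Sulforhodamine B protein-binding dye end point. GI50 (50% decrease in net cell growth), TGI (total growth inhibition) and LC50 (net 50% loss of initial cells) read from log concentration versus % growth inhibition curves.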
# M14 = assay: Growth inhibition of human M14 cells incubated for 48 hrs by sulforhodamine B assay; details: M14, 48 h; summary of the method: as §1
# UACC-257 = assay: Growth inhibition of human UACC257 cells incubated for 48 hrs by sulforhodamine B assay; details: UACC-257, 48 h; summary of the method: as §3
# NCI-H23 = assay: Growth inhibition of human NCI-H23 cells incubated for 48 hrs by sulforhodamine B assay; details: NCI-H23, 48 h; summary of the method: as §1
# SR = assay: Growth inhibition of human SR cells incubated for 48 hrs by sulforhodamine B assay; summary of the method: as §3
# SNB-19 = assay: Anticancer activity against human SNB19 cells assessed as cell growth at 10 uM after 48 hrs by sulforhodamine B assay relative to control; details: SNB-19, 48 h, read-out: Activity; summary of the method: as §2
# OVCAR-3 = assay: Growth inhibition of human OVCAR3 cells incubated for 48 hrs by sulforhodamine B assay; details: OVCAR-3, 48 h; summary of the method: as §1
# RXF 393 = assay: Growth inhibition of human RXF393 cells incubated for 48 hrs by sulforhodamine B assay; details: RXF 393, 48 h; summary of the method: as §3
# NCI-H460 = assay: Growth inhibition of human NCI-H460 cells incubated for 48 hrs by sulforhodamine B assay; details: NCI-H460, 48 h; summary of the method: as §1
# MOLT-4 = assay: Growth inhibition of human MOLT4 cells incubated for 48 hrs by sulforhodamine B assay; details: MOLT-4, 48 h; summary of the method: as §1
# UACC-62 = assay: Growth inhibition of human UACC62 cells incubated for 48 hrs by sulforhodamine B assay; details: UACC-62, 48 h; summary of the method: as §3
# UO-31 = assay: Growth inhibition of human UO31 cells incubated for 48 hrs by sulforhodamine B assay; details: UO-31, 48 h; summary of the method: as §3
# HOP-92 = assay: Anticancer activity against human HOP92 cells assessed as cell growth at 10 uM after 48 hrs by sulforhodamine B assay relative to control; details: HOP-92, 48 h, read-out: Activity; summary of the method: as §2
# SK-MEL-5 = assay: Growth inhibition of human SK-MEL-5 cells incubated for 48 hrs by sulforhodamine B assay; details: SK-MEL-5, 48 h; summary of the method: as §3
# MDA-MB-435 = assay: Growth inhibition of human MDA-MB-435 cells incubated for 48 hrs by sulforhodamine B assay; details: MDA-MB-435, 48 h; summary of the method: as §1
# NCI-H226 = assay: Growth inhibition of human NCI-H226 cells incubated for 48 hrs by sulforhodamine B assay; details: NCI-H226, 48 h; summary of the method: as §1
# CAKI-1 = assay: Growth inhibition of human Caki1 cells incubated for 48 hrs by sulforhodamine B assay; details: CAKI-1, 48 h; summary of the method: as §1
# MCF7 = assay: Growth inhibition of human MCF7 cells incubated for 48 hrs by sulforhodamine B assay; details: MCF7, 48 h; summary of the method: as §1
# SK-OV-3 = assay: Growth inhibition of human SKOV3 cells incubated for 48 hrs by sulforhodamine B assay; details: SK-OV-3, 48 h; summary of the method: as §3
# SF-295 = assay: Growth inhibition of human SF295 cells incubated for 48 hrs by sulforhodamine B assay; details: SF-295, 48 h; summary of the method: as §3
# T47D = assay: Growth inhibition of human T47D cells incubated for 48 hrs by sulforhodamine B assay; summary of the method: as §3
# HCT-15 = assay: Growth inhibition of human HCT15 cells incubated for 48 hrs by sulforhodamine B assay; details: HCT-15, 48 h; summary of the method: as §1
# U-251 = assay: Growth inhibition of human U251 cells incubated for 48 hrs by sulforhodamine B assay; details: U-251, 48 h; summary of the method: as §3
# HOP-62 = assay: Growth inhibition of human HOP62 cells incubated for 48 hrs by sulforhodamine B assay; details: HOP-62, 48 h; summary of the method: as §1
# OVCAR-8 = assay: Growth inhibition of human OVCAR8 cells incubated for 48 hrs by sulforhodamine B assay; details: OVCAR-8, 48 h; summary of the method: as §1
# NCI-H522 = assay: Growth inhibition of human NCI-H522 cells incubated for 48 hrs by sulforhodamine B assay; details: NCI-H522, 48 h; summary of the method: as §1
# [1] = read-out: LC50 (the source's name)
compound,measurement,setting,value
C=C1CC[C@@H]2[C@](C)(COC(C)=O)[C@H](OC(C)=O)CC[C@@]2(C)[C@H]1CC(Nc1ccc(S(=O)(=O)Nc2nccs2)cc1)C1=CCOC1=O (stereo partly drawn),GI50,EKVX,14 µM
same,TGI,EKVX,27 µM
same,CC50,EKVX; [1],52 µM
same,growth at 10 µM,SF-539,-67.1%
same,GI50,RPMI-8226,2.49 µM
same,TGI,RPMI-8226,7.62 µM
same,CC50,RPMI-8226; [1],> 100 µM
same,GI50,M14,2.83 µM
same,TGI,M14,10.5 µM
same,CC50,M14; [1],42.2 µM
same,GI50,UACC-257,2.55 µM
same,TGI,UACC-257,5.61 µM
same,CC50,UACC-257; [1],17.2 µM
same,GI50,NCI-H23,10 µM
same,TGI,NCI-H23,24.8 µM
same,CC50,NCI-H23; [1],61.6 µM
same,GI50,SR,1.33 µM
same,TGI,SR,> 100 µM
same,CC50,SR; [1],> 100 µM
same,growth at 10 µM,SNB-19,49.1%
same,GI50,OVCAR-3,1.88 µM
same,TGI,OVCAR-3,3.64 µM
same,CC50,OVCAR-3; [1],7.06 µM
same,GI50,RXF 393,2.36 µM
same,TGI,RXF 393,4.74 µM
same,CC50,RXF 393; [1],9.53 µM
same,GI50,NCI-H460,10.7 µM
same,TGI,NCI-H460,25.3 µM
same,CC50,NCI-H460; [1],59.9 µM
same,GI50,MOLT-4,3.68 µM
same,TGI,MOLT-4,73.2 µM
same,CC50,MOLT-4; [1],> 100 µM
same,GI50,UACC-62,1.76 µM
same,TGI,UACC-62,4.42 µM
same,CC50,UACC-62; [1],13.5 µM
same,GI50,UO-31,4.07 µM
same,LC50 (concentration giving net 50% loss of initial cells),UO-31,41.8 µM
same,TGI,UO-31,16.1 µM
same,growth at 10 µM,HOP-92,54%
same,GI50,SK-MEL-5,4.79 µM
same,TGI,SK-MEL-5,17.1 µM
same,CC50,SK-MEL-5; [1],41.3 µM
same,GI50,MDA-MB-435,3.29 µM
same,TGI,MDA-MB-435,12.7 µM
same,CC50,MDA-MB-435; [1],38 µM
same,GI50,NCI-H226,2.36 µM
same,TGI,NCI-H226,5.37 µM
same,CC50,NCI-H226; [1],> 100 µM
same,GI50,CAKI-1,3.8 µM
same,TGI,CAKI-1,14.2 µM
same,CC50,CAKI-1; [1],37.7 µM
same,GI50,MCF7,2.59 µM
same,TGI,MCF7,13.6 µM
same,CC50,MCF7; [1],> 100 µM
same,GI50,SK-OV-3,14.4 µM
same,TGI,SK-OV-3,27.8 µM
same,CC50,SK-OV-3; [1],53.5 µM
same,GI50,SF-295,13.8 µM
same,TGI,SF-295,27.2 µM
same,CC50,SF-295; [1],53.8 µM
same,GI50,T47D,3.39 µM
same,TGI,T47D,20.8 µM
same,CC50,T47D; [1],> 100 µM
same,GI50,HCT-15,1.73 µM
same,TGI,HCT-15,4.12 µM
same,CC50,HCT-15; [1],9.84 µM
same,GI50,U-251,1.86 µM
same,TGI,U-251,3.5 µM
same,CC50,U-251; [1],6.57 µM
same,GI50,HOP-62,13.8 µM
same,TGI,HOP-62,27.5 µM
same,CC50,HOP-62; [1],54.7 µM
same,GI50,OVCAR-8,3.14 µM
same,TGI,OVCAR-8,10.8 µM
same,CC50,OVCAR-8; [1],47.7 µM
same,GI50,NCI-H522,1.72 µM
same,TGI,NCI-H522,4.32 µM
same,CC50,NCI-H522; [1],21.2 µM
